This is an account of results in ChEMBL document CHEMBL4513216, “Probing the Open Global Health Chemical Diversity Library for Multistage-Active Starting Points for Next-Generation Antimalarials” (ACS Infect Dis, 2020).

The nature of the series: Toxicity liver stage against HepG2, at 10uM. More on the design: test concentration 10 uM, cell line HepG2-A16-CD81EGFP. It is filed as cell-based. The settings on record: human, HepG2-A16-CD81EGFP cells; read-out: INHIBITION
Put shortly:
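Uninfected HepG2-A16-CD81EGFP cells, 3 × 10^3 per well, 1536-well, plated on prespotted compound at 10 μM final, parasite-free screening media added to match infected plates; puromycin 10 μM positive, DMSO 0.5% negative; run in parallel with 48 h PbLuc assay at 37 °C, 5% CO2; viability by CellTiter-Glo luminescence, normalized to controls.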
Turning to `Cc1ccc(CNC2(Cc3cc(-c4ccccn4)on3)COC2)o1`, the cytotoxicity at 10 µM is 8.91%.
As for `O=c1[nH]c2c(-c3ccccn3)nsc2c(=O)n1CC1CC1`, the cytotoxicity at 10 µM came out at 36.2%.
Take `CS(=O)(=O)N1CCO[C@@H]2CN(C(=O)COC3CCCC3)C[C@@H]2C1`: the cytotoxicity at 10 µM is 7.04%.
`Cc1cnc(N2CCC3(CC2)CC(NC(=O)C(C)C)CO3)nc1` (centres undefined): the cytotoxicity at 10 µM was 8.19%.
As for `Cc1cccc(C(=O)N2CC[C@H]3C[C@@H](C)O[C@@H]3C2)n1`, the cytotoxicity at 10 µM was 5.37%.
For `COc1ccc(OC)c(NC(=O)CSc2ccc3nncn3n2)c1`, the cytotoxicity at 10 µM is -14.2%.
In the case of `Cn1nc(C(=O)N2CCSCC2)cc1NC(=O)c1ccccc1`, the cytotoxicity at 10 µM was -13.9%.
With `Cc1nn(CCc2nnc(NCC(C)C)s2)c(C)c1Br`, the cytotoxicity at 10 µM is 1.91%.
Then `Cn1ccnc1C1(O)CCCN(Cc2ccncc2)CC1` (centres undefined), with 1.52%; and `COc1ccc(N2CCNC(C(N)=O)C2)cc1` (centres undefined), with -4.8%.
Take `COCC(=O)N1CCC(c2cc(-c3ccc(N)nc3)cc(C)n2)CC1`: the cytotoxicity at 10 µM stood at 2.06%.
Consider `CC(=O)N1CCCC1c1nc(C)no1` (centres undefined), for which the cytotoxicity at 10 µM is -14.8%.
For the compound `COCC(=O)N1CCCC1c1nccnc1Nc1ncccn1` (centres undefined), the cytotoxicity at 10 µM is -2.69%.
Take `O=C(Cc1ccc(F)cc1)N1CCCCC1c1ccn2ccnc2n1` (centres undefined): the cytotoxicity at 10 µM was -0.722%.
Consider `O=C(O)Cc1cn2cc(C(F)(F)F)ccc2n1`, for which the cytotoxicity at 10 µM is 11.4%.
For `CCn1cc(NC(=O)NCCN2CCCCCC2=O)cn1`, the cytotoxicity at 10 µM was found to be 0.107%.
`Cn1cnnc1C1CCCN(c2nc3ccccc3o2)C1` (centres undefined): the cytotoxicity at 10 µM was -17.4%.
As for `CC(C)c1ccc(S(=O)(=O)NC2CCN(CC(F)(F)F)C2)cc1` (centres undefined), the cytotoxicity at 10 µM was found to be 9.19%.
Turning to `CCN(Cc1ccoc1)C(=O)Nc1ccccc1CN(C)C(C)=O`, the cytotoxicity at 10 µM was 4.55%.
Consider `CCOc1ncccc1C(=O)NC1CC(=O)N(CC(F)(F)F)C1` (centres undefined), for which the cytotoxicity at 10 µM worked out at 4.43%.
The value for `Cc1n[nH]c(C)c1CNC(=O)NC1CCCN(c2ccccc2F)C1` (centres undefined) was -2.57%; that for `O=C(c1ccon1)N1CCN(c2ccncc2Cl)CC1` was 2.22%.
As for `CCC(C)(NCC(N)=O)c1nccs1` (centres undefined), the cytotoxicity at 10 µM was found to be 7.3%.
The value for `CC(NC(=O)CCCc1nc(C(C)(C)C)no1)c1nnc2n1CCC2` (centres undefined) was -0.527%; that for `Cc1cnn(CCNCC(O)c2ccc(F)c(F)c2)c1` (centres undefined) was -0.796%.
With `CCc1nnc2n1CCN(C(=O)c1ccccc1OCC1CC1)C2`, the cytotoxicity at 10 µM amounted to 2.3%.
For the compound `c1ccc(CCN2CCOC3(CCc4ccccc43)C2)nc1` (centres undefined), the cytotoxicity at 10 µM was -4%.
On to `COC(=O)c1ccc(/C=C/c2ncc(C(=O)O)s2)cc1`, for which the cytotoxicity at 10 µM is -7.11%.
Take `CCC(CO)NC(=O)Cc1ccc(NC(=O)CC2=CCCCC2)cc1` (centres undefined): the cytotoxicity at 10 µM turned out to be 0.571%.
In the case of `CC(=O)N1CCC(Nc2ccc(Br)cc2C#N)C1` (centres undefined), the cytotoxicity at 10 µM amounted to 2.5%.
As to `CN(c1ncnc2sccc12)C1CCCN(c2cccnn2)C1` (centres undefined), the cytotoxicity at 10 µM amounted to 0.0357%.
With `COCCN(CCN(C)C)C(=O)NC1CC1`, the cytotoxicity at 10 µM was -1.78%.
Consider `COc1ccc2c(c1)C(NCCc1c(C)noc1C)CCCO2` (centres undefined), for which the cytotoxicity at 10 µM is -2.79%.
For `Cc1ccsc1CNC(=O)CC1CN(C(=O)OC(C)(C)C)C1`, the cytotoxicity at 10 µM was -4.66%.
As for `CC(O)(CNC(=O)c1cccnc1-n1cccn1)c1ccco1` (centres undefined), the cytotoxicity at 10 µM is 3.09%.
On to `CC(=O)NC(CC(=O)Nc1nc(C)c(C)s1)c1ccccc1` (centres undefined), for which the cytotoxicity at 10 µM was determined as 3.78%.
For the compound `Cc1cc(C)cc(OCC(=O)N2CCCN(CC(N)=O)CC2)c1`, the cytotoxicity at 10 µM is 0.821%.
Take `Cc1ccccc1C(C)(C)CNC(=O)CN(C)c1cnccn1`: the cytotoxicity at 10 µM is -2.21%.
In the case of `CCCC(=O)NC1CCCN(Cc2cccs2)C1` (centres undefined), the cytotoxicity at 10 µM is -3.25%.
Take `CCc1nsc(NC2CCCn3nc(COC)nc32)n1` (centres undefined): the cytotoxicity at 10 µM stood at 14.1%.
For the compound `OCC1CCCN1c1cc(NCCNc2ccccn2)ncn1` (centres undefined), the cytotoxicity at 10 µM was -20.1%.
With `Cn1ccnc1CNC(=O)N1CCCC(Cc2nccn2C)C1` (centres undefined), the cytotoxicity at 10 µM stood at 2.63%.
Consider `CC(C)Oc1ncnc2c1CCN(C(=O)c1cccn1C)CC2`, for which the cytotoxicity at 10 µM worked out at 6.95%.
Then `COCc1noc(CCNC(=O)c2cc(C)c(C)[nH]c2=O)n1`, with -4.71%; and `CN(CCCC1CCCO1)C(=O)c1cccc(C#N)c1` (centres undefined), with -7.52%; and `CN1CCN(C2CCCC2)C(CCO)C1` (centres undefined), with 0.456%.
Take `CCc1nc(N2CCCC(CCOC)(C(=O)O)C2)ncc1C` (centres undefined): the cytotoxicity at 10 µM was determined as 4.11%.
The value for `CN(C)CC1(O)CCCN(c2ccnc3c(C(F)(F)F)cccc23)C1` (centres undefined) was -4.55%.
Consider `C[C@@H]1CN(C(=O)CSc2nncn2C)C[C@@]1(O)C1CC1`, for which the cytotoxicity at 10 µM is -15.7%.
On to `COc1cc2c(cc1-c1nc3c(cnn3C(C)C)[nH]1)OCO2`, for which the cytotoxicity at 10 µM was -6.85%.
Then `Cc1ccc(CCNc2nccc(-c3cc(C(=O)O)ccn3)n2)o1`, with -2.86%; and `CCC(CO)N(Cc1cccnc1)C(=O)c1ccncc1F` (centres undefined), with 2.59%.
`CC(C)(C)CNCC1(O)CCCN(Cc2ccccc2F)C1=O` (centres undefined): the cytotoxicity at 10 µM stood at 9.04%.
For `CN1Cc2nnc(C3CCOCC3)n2C(Cc2c[nH]cn2)C1` (centres undefined), the cytotoxicity at 10 µM is -12.1%.
Regarding `Cc1ccc(OC2(C(=O)N(C)Cc3ccoc3)CCNCC2)cc1`, the cytotoxicity at 10 µM came to 9.41%.
Take `COc1ccccc1OC1CN(C(=O)c2ccc(C(C)=O)s2)C1`: the cytotoxicity at 10 µM worked out at 2.01%.
Regarding `CC1(C)OC(=O)N(CCOc2ccc(F)cc2)C1=O`, the cytotoxicity at 10 µM is -8.68%.
In the case of `CC(C)N1CCC(CC(=O)NC[C@H]2CCc3ccccc3O2)CC1`, the cytotoxicity at 10 µM came out at 2.04%.
Consider `CCN(CC1CCCN(CCc2cccc(OC)c2)C1)C(=O)CO` (centres undefined), for which the cytotoxicity at 10 µM was found to be 9.34%.
Take `COCc1cc(NCC(F)(F)F)n2nccc2n1`: the cytotoxicity at 10 µM worked out at 17%.
Regarding `COc1ccc(F)c(F)c1CN1CCC2(CC1)[C@H](O)C[C@@H]2OCCN`, the cytotoxicity at 10 µM was -14.5%.
`CCn1ccnc1-c1nc2cc(S(=O)(=O)N3CCCC3)ccc2n1C`: the cytotoxicity at 10 µM is -22.3%.
Turning to `CCn1cc(CN(C)C(=O)c2cccc(CCC(C)(C)O)c2)cn1`, the cytotoxicity at 10 µM was -0.0444%.
As for `O=C(CCc1c[nH]cn1)N1CC[C@@H](c2ccc3ccccc3c2)[C@H](O)C1`, the cytotoxicity at 10 µM was -4.04%.
As for `O=C(c1ccccn1)N1CCCC(c2nccn2Cc2ccncc2)C1` (centres undefined), the cytotoxicity at 10 µM is -14.1%.
Then `CC(C(=O)N1CCCC1)N1CCC(c2nccn2CC2CCC2)CC1` (centres undefined), with -1.96%; and `Cn1nccc1CNC(=O)CCn1nc(C(F)(F)F)c(Cl)c1C1CC1`, with -3.33%; and `O=C(NCCn1ccnc1)c1ccn(-c2ccccc2F)n1`, with 0.533%.
As for `Cc1cc(C)c(CNC(=O)N(C)Cc2ccc(F)cc2)c(=O)[nH]1`, the cytotoxicity at 10 µM was -9.12%.
For the compound `Cc1ccc(C(C)NCc2c(C(C)C)nn(C)c2N2CCOCC2)o1` (centres undefined), the cytotoxicity at 10 µM is -4.79%.
For `O=S1(=O)CCC(N(Cc2nc(-c3ccccn3)no2)Cc2cccs2)C1` (centres undefined), the cytotoxicity at 10 µM is -4.54%.
On to `CNS(=O)(=O)c1ccc(C(=O)N2CCCC2c2ccccc2C)o1` (centres undefined), for which the cytotoxicity at 10 µM was -6.23%.
Take `Cc1ccc(NC2CCN(C(=O)CCc3cscn3)CC2)nn1`: the cytotoxicity at 10 µM was -9.2%.
Turning to `COc1cccc(CN2CCCC(Cn3nc(C)nc3C)C2)c1` (centres undefined), the cytotoxicity at 10 µM was -13.4%.
For `CC(C(=O)NCc1ccc(N2CCCCC2)nc1)n1cncn1` (centres undefined), the cytotoxicity at 10 µM was -10.3%.
The value for `O=C(CN1CCCC1c1noc(C2CC2)n1)N1CCc2ccccc21` (centres undefined) was -5.86%; that for `Cc1nn(C)c(N2CCOCC2)c1CNC1CCc2ccccc21` (centres undefined) was -0.704%.
`Cc1ccc(C(CNC(=O)c2c(C)noc2C(C)C)N(C)C)cc1` (centres undefined): the cytotoxicity at 10 µM was -12.4%.
The value for `CN(Cc1nc(-c2ccoc2)no1)C1CCCN(c2cccnn2)C1` (centres undefined) was -14.8%; that for `CN(C)c1ccc(C(=O)N2CCN(CC(O)C(C)(C)C)CC2)nn1` (centres undefined) was -19.2%; that for `Cc1cc(CN2CCOC(CNc3cccnn3)C2)no1` (centres undefined) was -18.4%.
Consider `CN(Cc1ccc(N2CCOCC2)cc1)C(=O)Cn1cccnc1=O`, for which the cytotoxicity at 10 µM is -18.4%.
Take `COC(=O)CC(NC(=O)c1ccc(OC)cc1OC)c1cccs1` (centres undefined): the cytotoxicity at 10 µM is -0.554%.
For the compound `Cc1cnn(CCNCc2ccc(OCc3ccncc3)cc2)c1`, the cytotoxicity at 10 µM was -2.99%.
Take `Cc1cnn(CC2CCCCN2C(=O)Cc2c(C)nn(C)c2C)c1` (centres undefined): the cytotoxicity at 10 µM was -13%.
Take `Cn1ccnc1CN1CCOC(Cn2cccn2)C1` (centres undefined): the cytotoxicity at 10 µM was -6.07%.
Regarding `COc1cccc(CNC(=O)c2cccnc2SC(C)C)c1`, the cytotoxicity at 10 µM is -1.35%.
For `CC1CCCCN1CCNC(=O)c1ccn(-c2ccccc2)n1` (centres undefined), the cytotoxicity at 10 µM was -15.2%.
`Cc1cnc(C(=O)N2CCCC(n3nc(C)nc3C)C2)cn1` (centres undefined): the cytotoxicity at 10 µM is -12%.
For `CC(NC(=O)NCC1(c2ccc(F)cc2)CCC1)c1nncn1C` (centres undefined), the cytotoxicity at 10 µM was -3.59%.
Consider `CN1CC(=O)N(c2ccccc2)CC12CCN(Cc1nccn1C)C2` (centres undefined), for which the cytotoxicity at 10 µM is -1.17%.
On to `COCC1c2c(cnn2CC2CC2)CCN1Cc1nccs1` (centres undefined), for which the cytotoxicity at 10 µM was -1.21%.
On to `CC(=O)N1CCN(c2cc(C3CCNCC3)ccn2)CC1`, for which the cytotoxicity at 10 µM came to 6.91%.
For `O=C(COCC1CC[C@H]2[C@H](CCN2c2ncccn2)O1)N1CCCC1` (some centres undefined), the cytotoxicity at 10 µM worked out at 1.27%.
As for `CCc1cnc(N2CC3(CCN(Cc4ccsc4)C3)C2)nc1`, the cytotoxicity at 10 µM was found to be 2.98%.
With `COc1ncccc1CN1CCn2c(C(=O)N3CCCC3)cnc2C1`, the cytotoxicity at 10 µM came out at 8.28%.
Take `CCc1cnc(N2C[C@@H]3C[C@H](C(=O)NCC(C)C)[C@H](C2)O3)nc1`: the cytotoxicity at 10 µM came out at 12%.
Regarding `NC(=O)NCC(=O)N1C[C@@H]2CC[C@H]1CN(Cc1cscn1)C2`, the cytotoxicity at 10 µM came out at 8.86%.
For `COCC(=O)NCC1(COc2cnccn2)C[C@@H](O)[C@@H](O)C1` (some centres undefined), the cytotoxicity at 10 µM amounted to 2.17%.
